Compounds with a hit are over-represented: about 2.7% of the library has one in this group of screens.
Yeast growth inh – growth inhibitors of yeast BB579 in restrictive medium, primary screen, yeast lifespan-shortening project, S. cerevisiae; inhibition, % at 10 µM; AID 804, 2007; OD615, 48 h; 140,000 compounds, 0.51% hits;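 active = inhibition above a set limit, 3 SD over the mean compound inhibition, cut at about 44% in these data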
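Assay system: S. cerevisiae DeaD strain BB579 yeast. Medium: CSMM-D restrictive synthetic medium containing dextrose (glucose). Times: 4 h cell preincubation, 48 h compound exposure, 30 °C humidified. Signal: OD615 turbidity measurement. Benchmarks: positive control amphotericin B 10 µg/mL.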
RAM inhibit – inhibitors of the yeast RAM network, primary screen, dse1pr::URA3 reporter, 5-FOA selection. S. cerevisiae dse1pr::URA3 reporter, 5-FOA growth OD615, 2 d; analog-sensitive cbk1-as2 kinase mutant strain. inhibition, % at 50 µM. 190,000 compounds, 1.8% hits. AID 868, 2007;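 active = inhibition above a set limit, 3 SD over mean compound inhibition, cut at about 8.4% in these data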;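 note: 0% = DMSO-only wells with no growth and 100% = 10 µM 1-NA-PP1 full growth; inhibition rescues growth on 5-FOA so higher OD means more RAM inhibition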
Yeast life ext – compounds extending yeast replicative lifespan, primary screen, S. cerevisiae, OD615. S. cerevisiae growth with nicotinamide; deaD strain in restrictive glucose medium. 130,000 compounds, 0.68% hits. AID 775, 2007. inhibition of the nicotinamide effect, % at 10 µM;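 active = inhibition above a set limit, placed 3 SD over the median of all compounds, cut at about 26% in these data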;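 note: 0% = nicotinamide-treated wells and 100% = cells grown without nicotinamide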
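Test system – modified budding yeast, DeaD strain · Compound – single dose 10 µM compound, 0.25% DMSO · Times – culture preincubation 4 h, compound exposure 48 h, both 30 °C · Detection – optical density (absorbance) at 615 nm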
SDO1 yeast rescue – growth rescue of sdo1-depleted yeast, primary screen, S. cerevisiae, bone marrow failure model. AID 817, 2007. 140,000 compounds, 0.21% hits. S. cerevisiae sdo1-depleted JHY4D growth rescue, OD600 30 h; stronger effect = higher value; pdr5 snq2 efflux-pump mutant strain. z-score at 10 µM;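 active = z-score above 3 at both the 24 hr and the 30 hr optical density reads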;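 note: z-score against mean and SD of all compound wells on the same plate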
Numbers without * were called inactive.

`Cc1ccc(NC(=O)C2C(=O)N(C)c3ccccc32)cc1` (stereo not drawn) gave Yeast growth inh -23, RAM inhibit 0, Yeast life ext 28* and SDO1 yeast rescue 1.
Screening COC(=O)c1ccc(-n2c(C)cc(C(=O)COC(=O)CC3Sc4ccccc4NC3=O)c2C)cc1 (stereo not drawn) returned Yeast growth inh -28, RAM inhibit 8.8*, Yeast life ext -2 and SDO1 yeast rescue -0.57.
Screening CC(NC(=O)Nc1ccccc1)C(c1cccs1)N1CCOCC1 (stereo not drawn) returned Yeast growth inh -27, RAM inhibit 0, Yeast life ext -5 and SDO1 yeast rescue -0.24.
`O=C(O)CC/C(=C\c1ccc(Cl)c([N+](=O)[O-])c1)c1nc2ccccc2s1` gave Yeast growth inh -23, RAM inhibit 11*, Yeast life ext 9 and SDO1 yeast rescue -0.02.
`COc1ccccc1NC(=O)c1ccc(-c2ccc(Br)cc2)o1` gave Yeast growth inh -56, RAM inhibit 11*, Yeast life ext -6 and SDO1 yeast rescue -0.89.
Screening CCOC(=O)c1c(C)oc2c1c(C(c1ccccc1)N1CCOCC1)c(O)c1ccccc12 (stereo not drawn) returned Yeast growth inh -23, RAM inhibit 3, Yeast life ext 24 and SDO1 yeast rescue -2.6.
Cc1cccc(OCCN2CSC(=S)N(C)C2)c1 was read as Yeast growth inh 67*, RAM inhibit 0, Yeast life ext 8 and SDO1 yeast rescue -2.7.
Screening CCOC(=O)c1c(NC(=O)CSc2ncnc3ccccc23)sc(C)c1C returned Yeast growth inh -39, RAM inhibit 8.9*, Yeast life ext 1 and SDO1 yeast rescue 0.64.
CC(=O)C(C(C)=O)c1c(Cl)c(O)c(O)c2c(C(=O)c3ccccc3)coc12 was read as Yeast growth inh -32, RAM inhibit 6, Yeast life ext 37* and SDO1 yeast rescue -0.38.
`COc1ccccc1-c1nc(C#N)c(N2CCc3ccccc3C2)o1` gave Yeast growth inh -59, RAM inhibit 10*, Yeast life ext -23 and SDO1 yeast rescue -1.4.
Screening O=C(N/N=C/c1ccc(N2CCOCC2)o1)c1cccc(C(F)(F)F)c1 returned Yeast growth inh -15, RAM inhibit 2 and SDO1 yeast rescue 1.1.
CN1C(=S)SC(N2OC3C(=O)N(c4ccccc4)C(=O)C3C2c2ccccc2)C1(C)C (stereo not drawn) was read as Yeast growth inh -8, RAM inhibit 4, Yeast life ext 3 and SDO1 yeast rescue 1.3.
`CCC(NS(=O)(=O)c1ccc(C)cc1)C(=O)O` (stereo not drawn) gave Yeast growth inh -35, RAM inhibit 1, Yeast life ext -1 and SDO1 yeast rescue -0.02.
Screening Nn1cc(-c2ccccc2)nc1SCC(=O)NC1CCS(=O)(=O)C1 (stereo not drawn) returned Yeast growth inh 6, RAM inhibit 0, Yeast life ext -1 and SDO1 yeast rescue 0.06.
`Cc1ccc(N2CCN(C(=O)c3ccccc3)CC2)c(C)c1` gave Yeast growth inh -32, RAM inhibit 3, Yeast life ext -9 and SDO1 yeast rescue -0.4.
`CCCCC(=O)NNC(=S)NC(=O)CCC` gave Yeast growth inh 78*, RAM inhibit -1 and SDO1 yeast rescue -0.96.
CC1=C(C(=O)OCC2CCCO2)C(c2ccc(C)cc2)C2=C(CC(C)(C)CC2=O)N1 (stereo not drawn) was read as RAM inhibit 0.
For COC(=O)c1cc2c(C)nn(-c3ccccc3)c2s1 the results were Yeast growth inh -5, RAM inhibit 4, Yeast life ext -27 and SDO1 yeast rescue -0.82.
For Clc1cccc(Cl)c1-c1nnc2cccc(Cl)n12 the results were Yeast growth inh -19, RAM inhibit 1 and SDO1 yeast rescue -0.82.
For CCOC(=O)CCCNC(=O)COc1ccccc1C#N the results were Yeast growth inh -11, RAM inhibit 2, Yeast life ext 66* and SDO1 yeast rescue 0.31.
For CC(=O)Nc1ccc(NC(=O)CSc2nnc(-c3ccccc3)n2Cc2ccc3c(c2)OCO3)cc1 the results were Yeast growth inh -48, RAM inhibit 8.6*, Yeast life ext -7 and SDO1 yeast rescue 0.13.
`O=C(CN(c1ccccc1)S(=O)(=O)c1ccccc1)NCCSCc1ccco1` gave Yeast growth inh -33, RAM inhibit 1, Yeast life ext -7 and SDO1 yeast rescue -0.54.
C=CCNC(=S)N/N=C/c1ccc(-c2ccc(OC)cc2)o1 was read as RAM inhibit 2.
For Nc1nc(SCC(=O)NCc2ccccc2Cl)[nH]c(=O)c1NC(=O)c1ccccc1F the results were Yeast growth inh -26, RAM inhibit 3, Yeast life ext 2 and SDO1 yeast rescue -0.09.
CC(C)(C)n1nc(-c2ccc(Cl)cc2)c2c(N)ncnc21 was read as Yeast growth inh 83*, RAM inhibit -1, Yeast life ext -18 and SDO1 yeast rescue -2.6.
O=C(O)CCCCn1c(SCc2cc(=O)n3cc(Cl)ccc3n2)nc2ccsc2c1=O was read as Yeast growth inh -32, RAM inhibit 5, Yeast life ext 5 and SDO1 yeast rescue 0.12.
Screening CCOC(=O)CSc1nc2sc(C)c(C)c2c(=O)[nH]1 returned Yeast growth inh -16, RAM inhibit 1, Yeast life ext -26 and SDO1 yeast rescue -0.61.
Cc1cc([N+](=O)[O-])ccc1NCc1ccccc1 was read as Yeast growth inh -46, RAM inhibit 1, Yeast life ext -11 and SDO1 yeast rescue -1.8.
`C=CCSc1nc(N)c(C(=O)Nc2ccccc2)cc1C#N` gave Yeast growth inh 7, RAM inhibit 9.8*, Yeast life ext -4 and SDO1 yeast rescue -0.91.
`COc1ccc(-c2nc(N3CCCCCC3)sc2C(=O)c2ccccc2)cc1` gave Yeast growth inh -50, RAM inhibit 7, Yeast life ext 1 and SDO1 yeast rescue -0.24.
For CC1(C)CC(=O)C(C(c2cccc([N+](=O)[O-])c2)C2C(=O)CC(C)(C)CC2=O)C(=O)C1 the results were Yeast growth inh -47, RAM inhibit -1, Yeast life ext 27* and SDO1 yeast rescue 0.12.
Screening CCOC(=O)C1=C(C)Nc2ccccc2N=C1NC(=O)c1ccc(Cl)c(S(=O)(=O)N2CCCC2)c1 returned RAM inhibit 8.7*.
CC(=O)Nc1cccc(NC(=O)c2cc(-c3cccnc3)nc3ccc(Br)cc23)c1 was read as Yeast growth inh -39, RAM inhibit 3, Yeast life ext -7 and SDO1 yeast rescue 0.46.
`O=C(COc1ccc(Cl)cc1Cl)NCC(=O)N/N=C/c1c[nH]c2ccccc12` gave Yeast growth inh -18, RAM inhibit 9.8*, Yeast life ext 2 and SDO1 yeast rescue -0.98.
Screening COc1ccc(N(CC(=O)NCCSCc2ccco2)S(=O)(=O)c2ccccc2)cc1 returned RAM inhibit 9.3*.
For Nc1c(C(=O)Nc2ccccc2F)sc2nc(-c3ccco3)ccc12 the results were Yeast growth inh -73, RAM inhibit 9.2*, Yeast life ext -1 and SDO1 yeast rescue 0.01.
